According to ChEMBL document CHEMBL3407367 (J Med Chem, 2015):
Values after ≈ are worked out from the molar mass of the structure shown. Active and inactive are the calls of the source. The rule behind the calls is not given here. Positions of bridges follow the written chain, without caps; N, C: chain ends. Non-standard residues stand in square brackets, D forms with d. Residues, ends and D or L forms follow the SMILES beside them. Trp(1-Me) = Cn1cc(C[C@H](N)C(=O)O)c2ccccc21; 1Nal = N[C@@H](Cc1cccc2ccccc12)C(=O)O

What was measured:
[1] = tested on: RPE; test: Inhibition of complement activation in human fetal RPE cells assessed as reduction in C5b-9 formation at 1 uM by fluorescence assay in presence of complement-competant human serum; assay type: cell-based
How it was run: (§1)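 Human fetal RPE cells from two donor lines (081309, 072810) were grown on porous supports in Miller medium with 5% FCS. Peptide (1 µM; one experiment 1, 10, 50 µM) in serum-free medium with 10% human complement serum was premixed 30 min at RT, then incubated overnight at 37 °C. Samples were PFA-fixed and sections immunostained; the confocal C5b-9/ApoE area ratio is given as % of serum-only control; n = 10; Mann–Whitney U.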

[2] = Solubility of the compound in PBS at pH 7.4 after 24 to 48 hrs by spectrophotometry; assay type: physicochemical
How it was run: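 About 1 mg peptide put in 200 μL PBS pH 7.4 (top reportable value 5 mg/mL). Vortexed 30 s, centrifuged 13000g for 5 min. Supernatant A280 read and converted to concentration by Beer–Lambert, with extinction coefficients from Trp/Tyr count. Samples held at 4 °C and re-read at 24 and 48 h. Mean and standard deviation of three readings per sample.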

[3] = tested on: RPE; test: Inhibition of complement activation in human fetal RPE cells assessed as reduction in C5b-9 formation at 50 uM by fluorescence assay in presence of complement-competant human serum; assay type: cell-based; how it was run: as §1
[4] = molecular target: Complement C3 (Homo sapiens, UniProt P01024); test: Inhibition of C3 cleavage in human serum assessed as reduction in C5b-9 formation compound preincubated for 15 mins measured 1 hr post LPS stimulation by ELISA
Chain of Complement C3 (P01024 23-667 limits assumed): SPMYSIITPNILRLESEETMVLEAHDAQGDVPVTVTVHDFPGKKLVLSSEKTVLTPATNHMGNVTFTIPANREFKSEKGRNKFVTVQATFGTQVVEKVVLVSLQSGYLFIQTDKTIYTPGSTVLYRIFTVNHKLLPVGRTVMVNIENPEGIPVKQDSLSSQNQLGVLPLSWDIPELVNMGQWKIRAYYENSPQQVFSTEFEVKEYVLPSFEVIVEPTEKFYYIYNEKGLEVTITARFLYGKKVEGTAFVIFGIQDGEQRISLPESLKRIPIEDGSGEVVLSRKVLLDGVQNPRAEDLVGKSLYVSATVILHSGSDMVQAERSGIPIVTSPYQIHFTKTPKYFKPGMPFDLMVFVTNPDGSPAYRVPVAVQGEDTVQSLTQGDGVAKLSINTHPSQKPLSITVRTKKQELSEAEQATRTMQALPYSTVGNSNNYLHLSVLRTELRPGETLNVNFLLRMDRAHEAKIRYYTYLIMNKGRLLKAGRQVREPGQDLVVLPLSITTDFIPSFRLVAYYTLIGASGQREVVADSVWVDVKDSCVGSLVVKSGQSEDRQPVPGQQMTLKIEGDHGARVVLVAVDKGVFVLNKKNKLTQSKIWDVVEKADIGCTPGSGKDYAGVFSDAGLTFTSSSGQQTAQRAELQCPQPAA
Chain of Complement C3 (P01024 672-1663 limits assumed): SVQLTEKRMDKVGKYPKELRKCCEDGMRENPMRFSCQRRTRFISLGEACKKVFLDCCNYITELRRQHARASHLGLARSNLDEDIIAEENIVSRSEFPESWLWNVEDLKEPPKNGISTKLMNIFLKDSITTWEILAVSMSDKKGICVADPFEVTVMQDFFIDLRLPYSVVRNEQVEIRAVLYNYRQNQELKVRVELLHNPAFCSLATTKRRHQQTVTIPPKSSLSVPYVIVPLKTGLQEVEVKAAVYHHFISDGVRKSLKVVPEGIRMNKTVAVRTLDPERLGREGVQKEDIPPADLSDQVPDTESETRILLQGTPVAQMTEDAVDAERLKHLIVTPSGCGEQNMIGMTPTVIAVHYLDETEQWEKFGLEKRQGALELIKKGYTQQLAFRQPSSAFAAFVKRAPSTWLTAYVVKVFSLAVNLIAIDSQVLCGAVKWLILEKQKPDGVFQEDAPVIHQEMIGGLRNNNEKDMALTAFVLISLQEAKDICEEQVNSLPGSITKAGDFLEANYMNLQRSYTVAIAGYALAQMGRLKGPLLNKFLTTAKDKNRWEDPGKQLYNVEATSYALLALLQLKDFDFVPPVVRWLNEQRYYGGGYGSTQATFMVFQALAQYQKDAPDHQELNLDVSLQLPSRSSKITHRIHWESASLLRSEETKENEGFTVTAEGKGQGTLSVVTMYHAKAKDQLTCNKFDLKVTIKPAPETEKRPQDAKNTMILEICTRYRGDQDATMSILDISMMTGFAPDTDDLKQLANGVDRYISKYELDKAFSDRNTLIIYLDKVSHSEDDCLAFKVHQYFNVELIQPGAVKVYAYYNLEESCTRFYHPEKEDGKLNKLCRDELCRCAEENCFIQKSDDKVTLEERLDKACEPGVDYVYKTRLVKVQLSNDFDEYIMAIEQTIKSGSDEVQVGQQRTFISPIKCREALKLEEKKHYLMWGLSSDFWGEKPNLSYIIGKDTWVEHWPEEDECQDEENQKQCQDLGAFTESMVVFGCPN

Compound	inhibition [1]	solubility [2]	other results
CC(=O)N[C@@H](CC(N)=O)C(=O)N[C@@H](CCCNC(=N)N)C(=O)N[C@@H](CC(C)C)C(=O)N[C@H]1CSSC[C@@H](C(=O)N[C@H](C(N)=O)[C@@H](C)O)NC(=O)[C@H](CCCNC(=N)N)NC(=O)[C@H](Cc2cnc[nH]2)NC(=O)[C@H](Cc2cccc3ccccc23)NC(=O)CNC(=O)[C@H](Cc2c[nH]c3ccccc23)NC(=O)[C@H](CC(=O)O)NC(=O)[C@H](CCC(N)=O)NC(=O)[C@H](Cc2c[nH]c3ccccc23)NC(=O)[C@H](C(C)C)NC1=O (Ac-NRLCVWQDWG[1Nal]HRCT-NH2; disulfide 4-14)	Active		
CC[C@H](C)[C@H](NC(=O)[C@H](CO)NC(=O)[C@H](CCCNC(=N)N)NC(C)=O)C(=O)N[C@H]1CSSC[C@@H](C(=O)N[C@H](C(N)=O)[C@@H](C)O)NC(=O)[C@H](CCCNC(=N)N)NC(=O)[C@H](Cc2cnc[nH]2)NC(=O)[C@H](C)NC(=O)CNC(=O)[C@H](Cc2c[nH]c3ccccc23)NC(=O)[C@H](CC(=O)O)NC(=O)[C@H](CCC(N)=O)NC(=O)[C@H](Cc2cccc3ccccc23)NC(=O)[C@H](C(C)C)NC1=O (Ac-RSICV[1Nal]QDWGAHRCT-NH2; disulfide 4-14)	Active		
CC[C@H](C)[C@H](N)C(=O)N[C@H]1CSSC[C@@H](C(=O)N[C@H](C(N)=O)[C@@H](C)O)NC(=O)[C@H](CCCN=C(N)N)NC(=O)[C@H](Cc2cnc[nH]2)NC(=O)[C@H](Cc2cnc[nH]2)NC(=O)CNC(=O)[C@H](Cc2c[nH]c3ccccc23)NC(=O)[C@H](CC(=O)O)NC(=O)[C@H](CCC(N)=O)NC(=O)[C@H](C(C)C)NC(=O)[C@H](C(C)C)NC1=O [COMPSTATIN]		4500 µg/mL (≈ 2900 µM)	
CC[C@H](C)[C@H](N)C(=O)N[C@H]1CSSC[C@@H](C(=O)N[C@H](C(N)=O)[C@@H](C)O)NC(=O)[C@H](CCCNC(=N)N)NC(=O)[C@H](Cc2cnc[nH]2)NC(=O)[C@H](Cc2cnc[nH]2)NC(=O)CNC(=O)[C@H](Cc2c[nH]c3ccccc23)NC(=O)[C@H](CC(=O)O)NC(=O)[C@H](CCC(N)=O)NC(=O)[C@H](C(C)C)NC(=O)[C@H](C(C)C)NC1=O			inhibition [3]: Active
CC[C@H](C)[C@H](NC(C)=O)C(=O)N[C@H]1CSSC[C@@H](C(=O)N[C@H](C(N)=O)[C@@H](C)O)NC(=O)[C@H](CCCNC(=N)N)NC(=O)[C@H](Cc2cnc[nH]2)NC(=O)[C@](C)(CC)NC(=O)CNC(=O)[C@H](Cc2c[nH]c3ccccc23)NC(=O)[C@H](CC(=O)O)NC(=O)[C@H](CCC(N)=O)NC(=O)[C@H](Cc2c[nH]c3ccccc23)NC(=O)[C@H](C(C)C)NC1=O	Active		
CC[C@H](C)[C@H](NC(C)=O)C(=O)N[C@H]1CSSC[C@@H](C(=O)N[C@H](C(N)=O)[C@@H](C)O)NC(=O)[C@H](CCCNC(=N)N)NC(=O)[C@H](Cc2cnc[nH]2)NC(=O)[C@H](Cc2cccc3ccccc23)NC(=O)CNC(=O)[C@H](Cc2c[nH]c3ccccc23)NC(=O)[C@H](CC(=O)O)NC(=O)[C@H](CCC(N)=O)NC(=O)[C@H](Cc2cn(C)c3ccccc23)NC(=O)[C@H](C(C)C)NC1=O (Ac-ICV[Trp(1-Me)]QDWG[1Nal]HRCT-NH2; disulfide 2-12)		100 µg/mL (≈ 57 µM)	IC50 [4]: 4 µM
CC[C@H](C)[C@H](NC(C)=O)C(=O)N[C@H]1CSSC[C@@H](C(=O)N[C@H](C(N)=O)[C@@H](C)O)NC(=O)[C@H](CCCNC(=N)N)NC(=O)[C@H](Cc2cnc[nH]2)NC(=O)[C@H](C)NC(=O)CNC(=O)[C@H](Cc2c[nH]c3ccccc23)NC(=O)[C@H](CC(=O)O)NC(=O)[C@H](CCC(N)=O)NC(=O)[C@H](Cc2cn(C)c3ccccc23)NC(=O)[C@H](C(C)C)NC1=O		1900 µg/mL (≈ 1170 µM)	
CC(=O)N[C@@H](CC(N)=O)C(=O)N[C@@H](CCCNC(=N)N)C(=O)N[C@@H](CC(C)C)C(=O)N[C@H]1CSSC[C@@H](C(=O)N[C@H](C(N)=O)[C@@H](C)O)NC(=O)[C@H](CCCNC(=N)N)NC(=O)[C@H](Cc2cnc[nH]2)NC(=O)[C@H](C)NC(=O)CNC(=O)[C@H](Cc2c[nH]c3ccccc23)NC(=O)[C@H](CC(=O)O)NC(=O)[C@H](CCC(N)=O)NC(=O)[C@H](Cc2c[nH]c3ccccc23)NC(=O)[C@H](C(C)C)NC1=O (Ac-NRLCVWQDWGAHRCT-NH2; disulfide 4-14)	Active		
CC[C@H](C)[C@H](NC(C)=O)C(=O)N[C@H]1CSSC[C@@H](C(=O)N[C@H](C(N)=O)[C@@H](C)O)NC(=O)[C@H](CCCNC(=N)N)NC(=O)[C@H](Cc2cnc[nH]2)NC(=O)[C@H](C)NC(=O)CNC(=O)[C@H](Cc2c[nH]c3ccccc23)NC(=O)[C@H](CC(=O)O)NC(=O)[C@H](CCC(N)=O)NC(=O)[C@H](Cc2c[nH]c3ccccc23)NC(=O)[C@H](C(C)C)NC1=O	Active	3200 µg/mL (≈ 1980 µM)	
CC[C@H](C)[C@H](NC(C)=O)C(=O)N[C@H]1CSSC[C@@H](C(=O)N[C@H](C(N)=O)[C@@H](C)O)NC(=O)[C@H](CCCNC(=N)N)NC(=O)[C@H](Cc2cnc[nH]2)NC(=O)[C@H](Cc2cccc3ccccc23)NC(=O)CNC(=O)[C@H](Cc2c[nH]c3ccccc23)NC(=O)[C@H](CC(=O)O)NC(=O)[C@H](CCC(N)=O)NC(=O)[C@H](Cc2c[nH]c3ccccc23)NC(=O)[C@H](C(C)C)NC1=O (Ac-ICVWQDWG[1Nal]HRCT-NH2; disulfide 2-12)		100 µg/mL (≈ 57.5 µM)	
CC[C@H](C)[C@H](NC(=O)[C@H](CO)NC(=O)[C@H](CCCNC(=N)N)NC(C)=O)C(=O)N[C@H]1CSSC[C@@H](C(=O)N[C@H](C(N)=O)[C@@H](C)O)NC(=O)[C@H](CCCNC(=N)N)NC(=O)[C@H](Cc2cnc[nH]2)NC(=O)[C@H](C)NC(=O)CNC(=O)[C@H](Cc2c[nH]c3ccccc23)NC(=O)[C@H](CC(=O)O)NC(=O)[C@H](CCC(N)=O)NC(=O)[C@H](Cc2ccc(O)cc2)NC(=O)[C@H](C(C)C)NC1=O	Active	5000 µg/mL (≈ 2730 µM)	
